Legend:
[1] = tested on: Trypanosoma brucei brucei; test: Antitrypanosomal activity against Trypanosoma brucei brucei 427 bloodstream form after 48 hrs by Alamar blue assay; assay type: functional, organism-based; settings: Trypanosoma brucei, 427, 48 h
How it was run: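 Bloodstream parasites in 384-well plates, 24 h preincubation at 37 °C/5% CO2. DMSO dilutions diluted 1:21 in DMEM and added to give final 41.67 to 0.0004 µM; 48 h incubation. 70% Alamar Blue in HMI-9 + 10% FCS added, 2 h at 37 °C then 22 h at room temperature; read at ex 535/em 590 nm.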

[2] = Selectivity index, ratio of IC50 for HEK293 cells to IC50 for Trypanosoma brucei brucei 427 bloodstream form; assay type: toxicity, cell-based; settings: human, read-out: Ratio IC50
How it was run: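 HEK293 cells (55 µL of 72,727 cells/mL in DMEM + 10% FCS) in 384-well plates, 24 h at 37 °C/5% CO2. Drug diluted 1:21 from DMSO, final 83.34 to 0.0004 µM, 48 h. […] SI relative to T. b. brucei.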

Row | Structure (SMILES) | IC50 [1] | selectivity ratio [2]
1 | O=C(Nc1ccc(Cl)c(-c2nc3ncccc3o2)c1)c1ccncc1 | 3.4 µM | 
2 | O=C(Nc1cccc(-c2nc3ncc(-c4ccccc4)cc3o2)c1)c1ccco1 | 0.12 µM | 84
3 | O=C(Nc1cccc(-c2nc3ncccc3o2)c1)c1cnco1 | 2.9 µM | 29
4 | COc1ccc(-c2cnc3nc(-c4cccc(NC(=O)c5ccco5)c4)oc3c2)cc1 | 0.63 µM | 130
5 | Cc1ccc(-c2nc3ncccc3o2)cc1NC(=O)c1ccco1 | 6.2 µM | 13
6 | O=C(Nc1cc(-c2nc3ncccc3o2)ccn1)c1ccco1 | > 10 µM | 
7 | O=C(Nc1cc(-c2nc3ncccc3o2)ccc1F)c1ccco1 | 6.3 µM | 13
8 | O=C(Nc1ccc(Cl)c(-c2nc3ccccc3o2)c1)c1ccco1 | > 10 µM | 
9 | COc1cccc(C(=O)Nc2ccc(Cl)c(-c3nc4ncccc4o3)c2)c1 | > 10 µM | 
10 | COc1ccccc1C(=O)Nc1ccc(Cl)c(-c2nc3ncccc3o2)c1 | > 10 µM | 
11 | O=C(Nc1cccc(-c2nc3ncccc3o2)c1)c1ccoc1 | 0.6 µM | 89
12 | COc1ccc(-c2nc3ncccc3o2)cc1NC(=O)c1ccco1 | 1.1 µM | 74
13 | Cc1ccc(NC(=O)c2cscn2)cc1-c1nc2ncccc2o1 | 2.6 µM | 32
14 | O=C(Nc1ccc(Cl)c(-c2nc3ncccc3o2)c1)c1ccno1 | 3.2 µM | 
15 | Cc1ccoc1C(=O)Nc1ccc(Cl)c(-c2nc3ncccc3o2)c1 | 0.65 µM | > 130
16 | O=C(Nc1ccc(Cl)c(-c2nc3ncccc3o2)c1)c1cc2ccccc2o1 | > 10 µM | 
17 | O=C(Nc1cccc(-c2nc3ncccc3o2)c1Cl)c1ccco1 | > 10 µM | 
18 | O=C(Nc1ccc(Cl)c(-c2nc3ncccc3o2)c1)c1cccnc1 | > 10 µM | 
19 | Cc1ccc(NC(=O)c2ccco2)cc1-c1nc2ncccc2o1 | 0.94 µM | > 88
20 | O=C(Nc1cc(-c2nc3ncccc3o2)ccc1Cl)c1ccco1 | > 10 µM | 
21 | O=C(Nc1ccc(F)c(-c2nc3ncccc3o2)c1)c1ccco1 | 0.29 µM | 290
22 | CN(C(=O)c1ccccc1)c1ccc(Cl)c(-c2nc3ncccc3o2)c1 | > 10 µM | 
23 | Cc1ccc(NC(=O)c2cnco2)cc1-c1nc2ncccc2o1 | > 10 µM | 
24 | O=C(Nc1cncc(-c2nc3ncccc3o2)c1)c1ccco1 | > 10 µM | 

The next lines start with results.

Row | IC50 [1] | Structure (SMILES) | selectivity ratio [2]
25 | > 10 µM | COCC(=O)Nc1ccc(Cl)c(-c2nc3ncccc3o2)c1 | 
26 | 1.3 µM | O=C(Nc1cccc(-c2nc3ncccc3o2)c1)c1cscn1 | 63
27 | > 10 µM | O=C(Nc1cccc(-c2nc3ncccc3o2)c1F)c1ccco1 | 
28 | 0.34 µM | O=C(Nc1cccc(-c2nc3ncccc3o2)c1)c1ccco1 | > 245
29 | 0.55 µM | O=C(Nc1cccc(-c2nc3ncc(-c4ccc(Cl)cc4)cc3o2)c1)c1ccco1 | 150
30 | 1.5 µM | O=C(Nc1ccc(Cl)c(-c2nc3ncccc3o2)c1)c1cnco1 | > 45
31 | 0.78 µM | O=C(Nc1cccc(-c2nc3ncccc3[nH]2)c1)c1ccco1 | 54
32 | 1 µM | O=C(Nc1cccc(-c2nc3ncccc3[nH]2)c1)c1ccoc1 | 39
33 | > 10 µM | O=C(Nc1ccc(Cl)c(-c2nc3ncccc3o2)c1)c1c[nH]cn1 | 
34 | > 10 µM | Cc1c(NC(=O)c2ccco2)cccc1-c1nc2ncccc2o1 | 
35 | > 10 µM | O=C(Nc1ccc(Cl)c(-c2nc3ncccc3o2)c1)c1cc[nH]n1 | 
36 | > 10 µM | O=C(Nc1cc(F)cc(-c2nc3ncccc3o2)c1)c1ccco1 | 
37 | 5.7 µM | O=C(Nc1ccc(Cl)c(-c2nc3ncccc3o2)c1)c1ccccn1 | 15
38 | > 10 µM | CN(C(=O)c1ccoc1)c1ccc(Cl)c(-c2nc3ncccc3o2)c1 | 

From ChEMBL document CHEMBL2407056, “3-(Oxazolo[4,5-b]pyridin-2-yl)anilides as a novel class of potent inhibitors for the kinetoplastid Trypanosoma brucei, the causative agent for human African trypanosomiasis” (Eur J Med Chem, 2013)
